In one data set the test system is Colletotrichum lagenaria. Description: Fungicide activity against Colletotrichum lagenaria assessed as growth inhibition at 50 ug/mL at 24 to 26 degC measured after 2 days. The class given is functional. The conditions noted are these: 48 h, read-out: GI.
For data set [1], the system named is Nicotiana tabacum. Nature of the data set: Phytotoxicity against Nicotiana tabacum (tobacco) plant at 50 to 500 ug/mL. The class given is organism-based. Conditions: in vivo.
Data set [2] relates to Thanatephorus cucumeris. Nature of the data set: Fungicide activity against Thanatephorus cucumeris assessed as growth inhibition at 50 ug/mL at 24 to 26 degC measured after 2 days. Conditions: 48 h, read-out: GI. The class given is functional.
Data set [3] deals with Botryosphaeria berengeriana. Description: Fungicide activity against Botryosphaeria berengeriana assessed as growth inhibition at 50 ug/mL at 24 to 26 degC measured after 2 days. The class given is functional. Conditions: 48 h, read-out: GI.
Data set [4] deals with Thanatephorus cucumeris. Nature of the data set: Fungicide activity against Thanatephorus cucumeris assessed as growth inhibition at 24 to 26 degC measured after 2 days. The class given is functional, organism-based. The conditions noted are these: 48 h.
In a further data set the test system is Macrophoma. Nature of the data set: Fungicide activity against Macrophoma kuwatsukai assessed as growth inhibition at 24 to 26 degC measured after 2 days. The class given is functional, organism-based. Conditions: 48 h.
The subject of data set [5] is Tobacco mosaic virus. Description: Antiviral activity against Tobacco mosaic virus (TMV) infected leaves assessed as viral inhibition at 100 ug/mL at 25 degC for 72 hr. The class given is functional. Put shortly: (§1)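 Systemic acquired resistance induction was assayed in a tobacco–TMV system. The antivirus inhibition ratio was calculated from the average number of viral lesions on inoculated leaves, relative to the corresponding control.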

The next data set has as its system Cercospora beticola. Description: Fungicide activity against Cercospora beticola assessed as growth inhibition at 50 ug/mL at 24 to 26 degC measured after 2 days. The class given is functional. The conditions noted are these: 48 h, read-out: GI.
The subject of another data set is Fusarium oxysporum. Nature of the data set: Fungicide activity against Fusarium oxysporum assessed as growth inhibition at 50 ug/mL at 24 to 26 degC measured after 2 days. The class given is functional. The conditions noted are these: 48 h, read-out: GI.
Data set [6] has as its system Phytophthora infestans. Nature of the data set: Fungicide activity against Phytophthora infestans assessed as growth inhibition at 50 ug/mL at 24 to 26 degC measured after 2 days. The conditions noted are these: 48 h, read-out: GI. The class given is functional.
The test system of data set [7] is Tobacco mosaic virus. Description: Antiviral activity against Tobacco mosaic virus (TMV) infected leaves assessed as viral inhibition at 500 ug/mL at 25 degC for 72 hr. The class given is functional. A digest of the protocol: as §1
The test system of data set [8] is Alternaria solani. Nature of the data set: Fungicide activity against Alternaria solani assessed as growth inhibition at 24 to 26 degC measured after 2 days. The class given is functional, organism-based. The conditions noted are these: 48 h.
For data set [9], the system named is Fusarium oxysporum f. sp. cucumerinum. Description: Fungicide activity against Fusarium oxysporum f. cucumerinum assessed as growth inhibition at 24 to 26 degC measured after 2 days. The class given is functional, organism-based. The conditions noted are these: 48 h.
For data set [10], the system named is Alternaria solani. Nature of the data set: Fungicide activity against Alternaria solani assessed as growth inhibition at 50 ug/mL at 24 to 26 degC measured after 2 days. The class given is functional. The conditions noted are these: 48 h, read-out: GI.
A further data set relates to Mycosphaerella arachidis. Description: Fungicide activity against Mycosphaerella arachidis assessed as growth inhibition at 50 ug/mL at 24 to 26 degC measured after 2 days. The class given is functional. The conditions noted are these: 48 h, read-out: GI.
Data set [11] has as its system Rhizoctonia solani. Description: Fungicide activity against Rhizoctonia solani assessed as growth inhibition at 24 to 26 degC measured after 2 days. The class given is functional, organism-based. The conditions noted are these: 48 h.
Data set [12] concerns Phytophthora infestans. Description: Fungicide activity against Phytophthora infestans assessed as growth inhibition at 24 to 26 degC measured after 2 days. The class given is functional, organism-based. The conditions noted are these: 48 h.
The next data set deals with Puccinia triticina. Description: Fungicide activity against Puccinia triticina assessed as growth inhibition at 50 ug/mL at 24 to 26 degC measured after 2 days. The class given is functional. Conditions: 48 h, read-out: GI.
For data set [13], the system named is Rhizoctonia solani. Description: Fungicide activity against Rhizoctonia solani Kuhn assessed as growth inhibition at 50 ug/mL at 24 to 26 degC measured after 2 days. The class given is functional. Conditions: 48 h, read-out: GI.
The subject of data set [14] is Tobacco mosaic virus. Description: Antiviral activity against Tobacco mosaic virus (TMV) infected leaves assessed as viral inhibition at 50 ug/mL at 25 degC for 72 hr. The class given is functional. A digest of the protocol: as §1
In data set [15] the test system is Nicotiana tabacum. Nature of the data set: Induction of systemic acquired resistance in Nicotiana tabacum (tobacco) mosaic virus infected Nicotiana tabacum (tobacco) plant at 100 ug/mL at 25 degC for 72 hr. The class given is functional. Put shortly: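 Tobacco–TMV system used to assess induced resistance. The antiviral inhibition ratio was calculated from the mean number of viral lesions on inoculated leaves, relative to the matching control.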

Values after ≈ are worked out from the molar mass of the structure shown. Active and inactive are the calls of the source. The calls are words filed in the database; no cut-off is given here.

Consider 5 molecules from ChEMBL document CHEMBL3044632, “Synthesis, crystal structure, and biological activity of 4-methyl-1,2,3-thiadiazole-containing 1,2,4-triazolo[3,4-b][1,3,4]thiadiazoles” (J Agric Food Chem, 2010).

As for `Cc1nnsc1C1=NNC2SC(C(Cl)(Cl)Cl)=NN12` (stereo not given), the inhibition of growth at 50 µg/mL in the data set on Colletotrichum lagenaria was 64.7%; in the data set on Thanatephorus cucumeris [2], 84.8%; in [3] it was 83.9%; in the data set on Cercospora beticola it was 71.4%; with Fusarium oxysporum, 75%; in the data set on Phytophthora infestans [6], 70.7%. For the same molecule, the inhibition of growth at 50 µg/mL was determined as 66.7% in the data set on Alternaria solani [10], 63.6% in the data set on Mycosphaerella arachidis, 78.9% in the data set on Puccinia triticina and 83.3% with Rhizoctonia solani [13]. Moreover, in the data set on Nicotiana tabacum [1], the Activity entry is “Toxic”. The EC50 was 2.5 µg/mL (≈ 7.27 µM) in the data set on Thanatephorus cucumeris [4]; 6.4 µg/mL (≈ 18.6 µM) in the data set on Macrophoma; 14.6 µg/mL (≈ 42.5 µM) with Alternaria solani [8]; 11.2 µg/mL (≈ 32.6 µM) in data set [9]; 4.1 µg/mL (≈ 11.9 µM) in the data set on Rhizoctonia solani [11]; 12.5 µg/mL (≈ 36.4 µM) in the data set with Phytophthora infestans [12]. Besides, the inhibition at 100 µg/mL in the data set with Tobacco mosaic virus [5] was determined as 33.3%. Further, in the data set with Tobacco mosaic virus [7], the inhibition at 500 µg/mL came out at 27.8%.

With `NC(=O)c1ncn([C@@H]2O[C@H](CO)[C@@H](O)[C@H]2O)n1` [RIBAVIRIN], the inhibition at 100 µg/mL with Tobacco mosaic virus [5] is 21.6%. In addition, in the data set on Tobacco mosaic virus [7], the inhibition at 500 µg/mL amounted to 37.9%. The inhibition at 50 µg/mL with Tobacco mosaic virus [14] turned out to be 16.7%. In addition, in the data set on Nicotiana tabacum [15], the outcome was inactive.

Consider `Cc1nnsc1C1=NNC2SC(c3cccc([N+](=O)[O-])c3)=NN12` (stereo not given), for which the inhibition of growth at 50 µg/mL with Colletotrichum lagenaria amounted to 0%; in the data set on Thanatephorus cucumeris [2], 25%; in data set [3] it was 12.8%; in the data set on Cercospora beticola, 0%; in the data set with Fusarium oxysporum it was 47.2%; in the data set with Phytophthora infestans [6], 54.8%. For the same molecule, the inhibition of growth at 50 µg/mL in the data set with Alternaria solani [10] is 9.5%; in the data set on Mycosphaerella arachidis, 7.7%; in the data set with Puccinia triticina, 10%; in the data set on Rhizoctonia solani [13], 11.1%. Further, the Activity result with Nicotiana tabacum [1] was “Toxic”. In addition, the inhibition at 100 µg/mL in the data set with Tobacco mosaic virus [5] was found to be 44.4%. The inhibition at 500 µg/mL with Tobacco mosaic virus [7] worked out at 44.4%.

For `Cc1ccc(NC(=O)c2snnc2C)cc1Cl` [TIADINIL], the inhibition at 100 µg/mL with Tobacco mosaic virus [5] turned out to be 36.6%. Further, the Activity with Nicotiana tabacum [15] is recorded as 48.92%.

With `Cc1nnsc1C1=NNC2SC(c3ccncc3)=NN12` (stereo not given), the inhibition of growth at 50 µg/mL came out at 27.3% in the data set with Colletotrichum lagenaria; 44.6% with Thanatephorus cucumeris [2]; 7.7% in data set [3]; 0% in the data set on Cercospora beticola; 44.4% with Fusarium oxysporum; 0% in the data set on Phytophthora infestans [6]. For the same molecule, the inhibition of growth at 50 µg/mL in the data set on Alternaria solani [10] is 9.5%; with Mycosphaerella arachidis it was 23.1%; with Puccinia triticina, 10%; in the data set with Rhizoctonia solani [13] it was 5.7%. For the same molecule, the Activity result in the data set on Nicotiana tabacum [1] is on record as “Toxic”. Besides, in the data set with Tobacco mosaic virus [14], the inhibition at 50 µg/mL is 27%.

For orientation: EC50 means the concentration giving half of the maximal effect. A word on the inhibition: it is the relative decrease from the control value, in per cent.
